Results as given in the array DNA melting data of Ke et al. (doi:10.1101/2024.01.08.574731).

How the values were obtained:
[1] = folding enthalpy; higher = less favourable; fluorescence melt of hairpins on a sequencing array, two-state fit; settings: sodium 0.088 M
Method in brief: (§1)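 Melting temperature and folding enthalpy were obtained by bootstrapped two-state fitting. Fits used Cy3 fluorescence of library hairpins with annealed Cy3 and quencher oligos on a sequenced MiSeq flow cell, imaged in 50 mM Na-HEPES pH 8.0, 25 mM NaCl in 2.5 °C steps up to 60 °C and normalised to pre-quench Cy3 and control constructs. Four replicates were combined by inverse-variance weighting, and fitted temperatures were raised by 9.35 °C to match UV melts.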

[2] = melting temperature; fluorescence melt of hairpins on a sequencing array, two-state fit, raised by 9.35 °C to match UV melts; settings: sodium 0.088 M
Method in brief: as §1

Sequence	folding enthalpy [1]	Tm [2]
GTTTTTGCGAAAGCAAAC (((..(((....))))))	-11.9 kcal/mol	35.2 °C
GTCGACGGAAACGCCGAC ((((.((....)).))))	-44.7 kcal/mol	55.3 °C
GATCCTGGTCAGGATC ((((((....))))))	-41.8 kcal/mol	55.5 °C
GGTCTCGAAAGAGCGACC ((((((....)))..)))	-18.1 kcal/mol	37.3 °C
GGTGGAGGAAACTCCATC (.(((((....))))).)	-26.6 kcal/mol	49.4 °C
GGGTCGTCGAAAGACCCC (((..(((....))))))	-21.6 kcal/mol	52.6 °C
GCGCAGCGAAAGCGGTGC ((.(.((....)).).))	-16.5 kcal/mol	61.5 °C
GTAAGCCGAAAGGCATAC (((.(((....))).)))	-18.4 kcal/mol	46.6 °C
GAAGCGGCGAAAGCCTTC (((..(((....))))))	-10.2 kcal/mol	28.5 °C
GTTGAAGGAAACTTTAAC (((.(((....))).)))	-17.7 kcal/mol	32.1 °C
GCAACGCGAAAGCCCTGC (((..((....))..)))	-7.63 kcal/mol	23.8 °C
GTAGTTGGAAACAACCAC ((.((((....)))).))	-18.7 kcal/mol	32.6 °C
GACCACCGAAAGGTAGTC (((.(((....))).)))	-31.6 kcal/mol	47 °C
GTCTCGTCGAAAGACGAC (((..(((....))))))	-7.57 kcal/mol	37 °C
GCCCAAGGAAACTCGGGC ((((.((....)).))))	-26.9 kcal/mol	48.8 °C
GCGAGCGAAAGCTTCGC ((((((....))).)))	-28 kcal/mol	66.1 °C
GCACTGGCGAAAGCCTGC (((..(((....))))))	-12.1 kcal/mol	44.3 °C
GCAACCGAAAGGTTTGC ((((((....))).)))	-23.6 kcal/mol	55.7 °C
TGTAGGAAACTACA (((((....)))))	-16.9 kcal/mol	36.9 °C
GCTATACGAAAGTACAGC (((.(((....))).)))	-30.2 kcal/mol	41.8 °C
GCAATGCGAAAGCTTCGC ((.(.((....)).).))	-11.9 kcal/mol	44 °C
CCTGGGAAACCAGG (((((....)))))	-19.5 kcal/mol	55 °C
GCGTTCGAAAGAATTCGC ((((((....)))..)))	-26.6 kcal/mol	36.2 °C

Sequence	folding enthalpy [1]	Tm [2]
GGAAACGCGAAAGCGTCC (((..(((....))))))	-9.21 kcal/mol	39.1 °C
GTAGGCCGAAAGGCTTAC (((.(((....))).)))	-21.2 kcal/mol	55.4 °C
GATCTAATCTAGATC ((((((...))))))	-28.2 kcal/mol	38.8 °C
GCGTCAGCGAAAGCTCGC (((..(((....))))))	-10.1 kcal/mol	47.2 °C
GCAATCTCGAAAGAGTGC (((..(((....))))))	-24.5 kcal/mol	43.2 °C
GCAGTTCGAAAGAATGC (((.(((....))))))	-21.4 kcal/mol	41.2 °C
GCCTCGCGAAAGCGGTGC ((..(((....)))..))	-14.1 kcal/mol	43.7 °C
GCCGGGCGAAAGCACTGC ((.(.((....)).).))	-18.6 kcal/mol	50.8 °C
GATCGTAACGACGATC ((((((....))))))	-34.8 kcal/mol	54.9 °C
GTGATGGCGAAAGCCCAC (((..(((....))))))	-14.6 kcal/mol	41.2 °C
GATCTACAGTAGATC ((((((...))))))	-38.7 kcal/mol	39.3 °C
GGTATCGGAAACGACACC (((.(((....))).)))	-30.7 kcal/mol	43.4 °C
GTTGCACGAAAGTGAAC (((.(((....))))))	-14.1 kcal/mol	39.2 °C
GTGCAGAAATGCAC (((((....)))))	-25.6 kcal/mol	57.1 °C
GTGTCCGAAAGGATACAC ((((((....)))..)))	-18.7 kcal/mol	49 °C
GATCGTGGTTACGATC ((((((....))))))	-40.3 kcal/mol	58.3 °C
GTGAACCGAAAGGTGCAC (((.(((....))).)))	-39.6 kcal/mol	60.7 °C
GCACGGCGAAAGCATTGC (((..((....))..)))	-16.6 kcal/mol	39.9 °C
GCAAACGAAAGTTGATGC ((((((....)))..)))	-15.2 kcal/mol	35.9 °C
GAGGGCGAAAGCCAGCTC ((((((....)))..)))	-13.7 kcal/mol	46.7 °C
GCACTTACGAAAGTATGC (((..(((....))))))	-18.1 kcal/mol	30.3 °C
GCCTTGTCGAAAGACGGC (((..(((....))))))	-18 kcal/mol	47.8 °C
GTAGAGCGAAAGCTATAC (((.(((....))).)))	-23.4 kcal/mol	51.6 °C

Sequence	folding enthalpy [1]	Tm [2]
GATCACACTCGTGATC ((((((....))))))	-40.6 kcal/mol	57.4 °C
GTTGCCGAAAGGCGCAAC ((((((....)))..)))	-8.82 kcal/mol	31.9 °C
GTTCAACGAAAGTTAAAC (((.(((....))).)))	-18.6 kcal/mol	30.7 °C
GGCATTGAAAAATGCC ((((((....))))))	-36.2 kcal/mol	61.5 °C
GTGGACGAAAGTCTGCAC ((((((....)))..)))	-15.7 kcal/mol	40.6 °C
CCCTTGAAAAAGGG (((((....)))))	-16.9 kcal/mol	47.2 °C
GGATGCGAAAGCACTTCC ((((((....)))..)))	-17.4 kcal/mol	42.2 °C
GCCGATCCGAAAGGAGGC (((..(((....))))))	-36.8 kcal/mol	52.7 °C
GGAGTTGGAAACAACTCC (((((((....)))))))	-45.3 kcal/mol	65.9 °C
GCCTGGCGAAAGCTCGGC (((..((....))..)))	-18.8 kcal/mol	55.9 °C
GATCCGCCCTCGGATC ((((((....))))))	-40.6 kcal/mol	57.1 °C
GCATCAGCGAAAGCTTGC (((..(((....))))))	-13.2 kcal/mol	41.3 °C
GAAGCCGGAAACAGCTTC (((((.(....).)))))	-29.2 kcal/mol	42.8 °C
GCGAGTGGAAACGCTCGC (((((.(....).)))))	-46 kcal/mol	64 °C
GTCGGCGAAAGCCACGAC ((((((....)))..)))	-14.4 kcal/mol	56 °C
CGCTCGGAAACGAAAGCG ((((((....)))..)))	-27.8 kcal/mol	47.2 °C
GGCGACGAAAGTCGTGCC ((((((....)))..)))	-12.7 kcal/mol	51.2 °C
ACGTAGAAATACGT (((((....)))))	-19.9 kcal/mol	37.9 °C
GATCTTCTGTAAGATC ((((((....))))))	-34.7 kcal/mol	43.1 °C
GAGGTAGGAAACTACCCC (.(((((....))))).)	-12.1 kcal/mol	39.1 °C
GGCATGCCGAAAGGCGCC (((..(((....))))))	-16 kcal/mol	57.5 °C
GAGAGCGGAAACGTTCTC ((((.((....)).))))	-34.6 kcal/mol	49.1 °C
GCGGTCTCCCGC ((((....))))	-33.4 kcal/mol	55.5 °C

Sequence	folding enthalpy [1]	Tm [2]
GCCATCGCGAAAGCGGGC (((..(((....))))))	-17.4 kcal/mol	53.9 °C
GATCCAGGTTTGGATC ((((((....))))))	-42.5 kcal/mol	51.7 °C
GGTCTGACGAAAGTCACC (((..(((....))))))	-10.4 kcal/mol	27.8 °C
GGACTGAAAAGTCC (((((....)))))	-25.9 kcal/mol	59.9 °C
GCACAACGAAAGTTATGC (((.(((....))).)))	-34.9 kcal/mol	44.5 °C
GAAGATACGAAAGTATTC (((..(((....))))))	-8.74 kcal/mol	27.7 °C
AGTAGGAAACTACT (((((....)))))	-16.9 kcal/mol	33.2 °C
GAGATACGAAAGTACTC (((.(((....))))))	-19.9 kcal/mol	36.7 °C
CGCTCGGAAACGAGGGCG ((((((....)))..)))	-12.4 kcal/mol	51.7 °C
GCGTACCGAAAGGTCGC (((.(((....))))))	-36.5 kcal/mol	63.5 °C
GCCTACGAAAGTACGGGC ((((((....)))..)))	-27.2 kcal/mol	46.3 °C
GATCCATCTTGGATC ((((((...))))))	-35.2 kcal/mol	51.6 °C
GCCGTGGGAAACTGCGGC ((((..(....)..))))	-28.5 kcal/mol	53.9 °C
GAGGCCGAAAGGCAACTC ((((((....)))..)))	-14.2 kcal/mol	46.7 °C
GGCCCCGAAAGGGCTGCC ((((((....)))..)))	-15.1 kcal/mol	68.2 °C
GATGCTGGAAACAGTGTC ((..(((....)))..))	-26.2 kcal/mol	37.8 °C
GTGTGGGGAAACCCACAC (((((((....)))))))	-32.3 kcal/mol	69 °C
GATCGAGGCGTCGATC ((((((....))))))	-40.6 kcal/mol	55.1 °C
GCGGGGCGAAAGCGCGGC ((.(.((....)).).))	-27.6 kcal/mol	62.5 °C
GTTAAACGAAAGTTGAAC (((.(((....))).)))	-26 kcal/mol	41.7 °C
GGCTCCGAAAGGAGGGCC ((((((....)))..)))	-15.8 kcal/mol	52.5 °C
GTGGGCGGAAACGCTCAC (((.(((....))).)))	-34.3 kcal/mol	59.6 °C
GCACGGGGAAACCCGCGC ((.((((....)))).))	-36.1 kcal/mol	58.4 °C
